{"data": "Measurements gathered from unrelated publications", "observed": "microbial growth", "note": "Each line is one published result; the experiments were not run side by side."}
{"SMILES": "O=C(O)CN1C(=O)/C(=C/c2ccc(-c3ccc(N(c4ccccc4)c4ccccc4)cc3)cc2)SC1=S", "organism": "Bacillus cereus", "assay": "broth dilution", "test system": "ATCC10876", "MIC": "7.8 µg/mL"}
{"SMILES": "O=c1cc(-c2ccc(O)c(O)c2)oc2cc(O)cc(O)c12", "organism": "Helicobacter pylori", "assay": "broth dilution", "MIC": "3.9 µg/mL"}
{"SMILES": "Cc1cc(NS(=O)(=O)c2ccc(N)cc2)no1", "organism": "Salmonella enterica", "test system": "TYPHIMURIUM", "conditions": "20 h, pH 5.5", "MIC": "1020 µg/mL"}
{"SMILES": "O=C(O)c1cn(C2CC2)c2cc(N3CCNCC3)c(F)cc2c1=O", "organism": "Bacillus cereus", "assay": "broth dilution", "test system": "ATCC10876", "MIC": "0.12 µg/mL"}
{"SMILES": "O=C(Nc1ncc([N+](=O)[O-])s1)c1cccnc1F", "organism": "Helicobacter pylori", "assay": "broth dilution", "test system": "26695", "conditions": "27 h", "MIC": "3.7 µM"}
{"SMILES": "O=C(O)CN1C(=O)/C(=C/c2c3ccccc3c(-c3ccc(N(c4ccccc4)c4ccccc4)cc3)c3ccccc23)NC1=S", "organism": "Bacillus cereus", "assay": "broth dilution", "test system": "ATCC10876", "MIC": "> 1000 µg/mL"}
{"SMILES": "CS(=O)(=O)c1ccc([C@@H](O)[C@@H](CF)NC(=O)C(Cl)Cl)cc1", "organism": "Salmonella enterica", "test system": "F98, TYPHIMURIUM", "conditions": "20 h, pH 5.5", "MIC": "4 µg/mL"}
{"SMILES": "O=C(Nc1ncc([N+](=O)[O-])s1)c1ccncc1", "organism": "Helicobacter pylori", "assay": "broth dilution", "test system": "26695", "conditions": "27 h", "MIC": "16 µM"}
{"SMILES": "O=C1NC(=S)S/C1=C\\c1ccc(-c2ccc(N(c3ccccc3)c3ccccc3)cc2)cc1", "organism": "Bacillus cereus", "assay": "broth dilution", "test system": "ATCC10876", "MIC": "1000 µg/mL"}
{"SMILES": "CO/N=C(\\C(=O)N[C@@H]1C(=O)N2C(C(=O)O)=C(CSC(=O)c3ccco3)CS[C@H]12)c1csc(N)n1", "organism": "Salmonella enterica", "conditions": "20 h, pH 7.2", "MIC": "1 µg/mL"}
{"SMILES": "C[C@@H](O)[C@H]1C(=O)N2C(C(=O)O)=C(S[C@@H]3CN[C@H](C(=O)N(C)C)C3)[C@H](C)[C@H]12", "organism": "Salmonella enterica", "assay": "broth dilution", "test system": "TYPHIMURIUM", "conditions": "clinical isolate", "MIC": "≤ 0.5 µg/mL"}
{"SMILES": "CCN1CCN(c2cc3c(cc2F)c(=O)c(C(=O)O)cn3C2CC2)CC1", "organism": "Salmonella enterica", "test system": "ENTERITIDIS", "conditions": "20 h, pH 7.2", "MIC": "0.0625 µg/mL"}
{"SMILES": "Oc1ccc(-c2nc(-c3ccc(Oc4ccc(C(F)(F)F)cc4)cc3)no2)cc1", "organism": "Bacillus cereus", "assay": "broth dilution", "test system": "ATCC13061", "MIC": "2 µg/mL"}
{"SMILES": "CC1(C)S[C@@H]2[C@H](NC(=O)[C@H](N)c3ccccc3)C(=O)N2[C@H]1C(=O)O", "organism": "Salmonella enterica", "conditions": "20 h, pH 7", "MIC": "1 µg/mL"}
{"SMILES": "O=C1NC(=S)S/C1=C\\c1ccc(-c2ccc(N(c3ccccc3)c3ccccc3)cc2)c2ccccc12", "organism": "Bacillus cereus", "assay": "broth dilution", "test system": "ATCC10876", "MIC": "1000 µg/mL"}
